Here are results for 35 molecules from ChEMBL document CHEMBL1143786, “Constrained analogs of CB-1 antagonists: 1,5,6,7-Tetrahydro-4H-pyrrolo[3,2-c]pyridine-4-one derivatives” (Bioorg Med Chem Lett, 2007).

In series [1] the target is T1, Cannabinoid receptor 1 (Homo sapiens, UniProt P21554). Briefly: Displacement of [3H]CP-55940 from human CB1 receptor expressed in HEK cells. The series is classed as cell-based, HEK293. In outline: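 Membranes from HEK 293 cells expressing human CB-1, suspended in ice-cold 50 mM Tris pH 7.4, 2.5 mM EDTA, 5 mM MgCl2, 0.1% fatty acid free BSA; 3.3 µg protein incubated with 0.3 nM [3H]CP 55940 and graded compound, 30 °C, 90 min with shaking, triplicate. Nonspecific binding defined with 10 µM WIN 55212-2; filtration through GF/C, scintillation counting; Ki via Cheng–Prusoff from nonlinear-regression IC50.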

A further series deals with Cannabinoid receptor 2 (Homo sapiens, UniProt P34972). Briefly: Displacement of [3H]CP-55940 from human CB2 receptor expressed in HEK cells. The series is classed as cell-based, HEK293. In outline: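 Membranes from HEK 293 cells expressing human CB-2, in ice-cold 50 mM Tris pH 7.4, 2.5 mM EDTA, 5 mM MgCl2, 0.1% fatty-acid-free BSA. 3.3 µg protein with 0.3 nM [3H]CP 55940 and varying competitor, triplicate, 30 °C for 90 min with shaking. Nonspecific binding with 10 µM WIN 55212-2. Filtration onto GF/C, scintillation counting; Ki from IC50 by Cheng–Prusoff.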

Series [2] concerns the target T1, Cannabinoid receptor 1. As to the kind of experiment: Antagonist activity at CB1 receptor. The series is classed as functional.
For series [3], the system named is Rattus norvegicus. Briefly: Reduction in body weight in genetically obese Zucker rat at 5 mg/kg, po qd. The series is classed as functional. Further details: scale not given: the % may be the effect or the level left. In a few lines:
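Zucker fa/fa rats, single-housed on grid floors, sham-dosed with vehicle for at least 5 days, then weight-matched on 2-day baseline. Daily oral dosing at 5 mg/kg, 2 mL/kg, in PEG/methanesulfonic acid (80:20) before the nocturnal feeding phase. Body weight recorded daily over 9 days; mean ± SEM, 9–10 rats/group.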

The nature of series [4]: Cmax in Wistar rat at 10 mg/kg, po. The series is classed as ADME, organism-based. Details: dose 10 mg/kg, route oral. Particulars: in vivo. In a few lines:
(§1)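 Male Wistar rats, single oral dose of 10 mg/kg. Plasma exposure measured as Cmax and as AUC over 0–2 h.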

The nature of series [5]: AUC ( 0 to 2 hrs) in Wistar rat at 10 mg/kg, po. Type of series: ADME, organism-based. Further details: time < 2 hr, dose 10 mg/kg, route oral. Particulars: plasma. In a few lines: as §1
The test system of series [6] is Rattus norvegicus. Briefly: Reduction in food intake in fasted-refed Wistar rat at 10 mg/kg, po after 4 hrs. The series is classed as functional. Details: scale not given: the % may be the effect or the level left. In a few lines:
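Wistar rats fasted overnight (18 h), then given vehicle or compound orally at 10 mg/kg as a suspension in 30% cyclodextrin, 2 mL/kg, 1 h before re-feeding. Cumulative food intake from pre-weighed jars at 30, 60, 90, 180 and 240 min.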

Sequence of Cannabinoid receptor 2 (P34972 whole entry): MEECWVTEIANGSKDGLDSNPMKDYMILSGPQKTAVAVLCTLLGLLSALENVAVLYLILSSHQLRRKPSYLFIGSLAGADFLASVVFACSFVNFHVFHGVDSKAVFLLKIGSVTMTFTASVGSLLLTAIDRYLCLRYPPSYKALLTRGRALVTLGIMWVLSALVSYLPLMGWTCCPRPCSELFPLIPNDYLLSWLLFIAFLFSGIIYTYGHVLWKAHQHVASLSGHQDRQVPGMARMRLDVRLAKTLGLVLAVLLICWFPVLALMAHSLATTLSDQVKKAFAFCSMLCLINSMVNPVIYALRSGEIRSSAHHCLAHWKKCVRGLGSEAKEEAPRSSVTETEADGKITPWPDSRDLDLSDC
T1 sequence (P21554 whole entry): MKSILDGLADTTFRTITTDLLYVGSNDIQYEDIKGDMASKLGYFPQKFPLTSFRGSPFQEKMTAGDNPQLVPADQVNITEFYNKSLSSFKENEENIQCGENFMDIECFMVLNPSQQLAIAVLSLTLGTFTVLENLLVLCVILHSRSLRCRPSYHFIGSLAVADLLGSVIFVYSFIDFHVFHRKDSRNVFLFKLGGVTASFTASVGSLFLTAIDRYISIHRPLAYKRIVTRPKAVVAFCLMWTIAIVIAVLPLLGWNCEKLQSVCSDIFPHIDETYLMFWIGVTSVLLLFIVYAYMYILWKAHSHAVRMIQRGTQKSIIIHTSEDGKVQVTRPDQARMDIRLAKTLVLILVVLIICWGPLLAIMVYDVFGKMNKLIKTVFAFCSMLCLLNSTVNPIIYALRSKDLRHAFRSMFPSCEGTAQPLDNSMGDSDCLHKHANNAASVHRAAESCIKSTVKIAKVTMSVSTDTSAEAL

As a reminder, the Ki is the dissociation constant of the complex between target and ligand, obtained from inhibition or displacement. Regarding `Cc1c2c(n(-c3c(Cl)cccc3Cl)c1-c1ccc(Cl)cc1)CCN(C1CCCCC1)C2=O`, at Cannabinoid receptor 1 [1], the Ki amounted to 200 nM. The same measure, in the same setting: in the case of `COc1ccc(-c2c(C)c3c(n2-c2ccc(Cl)cc2Cl)CCN(C2CCCCC2)C3=O)cc1` it was 7.9 nM. As usually defined, the IC50 is the concentration that gives 50% inhibition. `Cc1ccccc1-n1c2c(c(C)c1-c1ccc(F)cc1)C(=O)N(C1CCCCC1)CC2` gave an IC50 at Cannabinoid receptor 1 [1] of 40 nM. Turning to `Cc1ccccc1-n1c2c(c(C)c1-c1ccc(C(F)(F)F)cc1)C(=O)N(C1CCCCC1)CC2`, at Cannabinoid receptor 1 [1], the 50% inhibitory concentration (IC50) turned out to be 9.3 nM. On the same count and under the same terms, in the case of `COc1cccc(-c2c(C)c3c(n2-c2ccc(Cl)cc2Cl)CCN(C2CCCCC2)C3=O)c1` it was 6.8 nM. On Cannabinoid receptor 1 [1], `COc1ccc(-c2c(C)c3c(n2-c2ccc(Cl)cc2Cl)CCN(C2CCCCC2)C3=O)cc1OC` showed a Ki of 5.5 nM.

For the molecule `Cc1c2c(n(-c3ccc(Cl)cc3Cl)c1-c1cccs1)CCN(C1CCCCC1)C2=O`, the IC50 on Cannabinoid receptor 1 [1] worked out at 19 nM. Regarding `Cc1c2c(n(-c3ccccc3Cl)c1-c1ccc(Cl)cc1)CCN(N1CCCCC1)C2=O`, the figures for the Ki at Cannabinoid receptor 1 [1] and on Cannabinoid receptor 2 were 3.5 nM and 1100 nM, respectively. Molecule `Cc1c2c(n(-c3ccc(Cl)cc3)c1-c1ccc(Cl)cc1)CCN(C1CCCCC1)C2=O` returned a Ki on Cannabinoid receptor 1 [1] above 2500 nM. Still for that read-out and setting: the same measure for `Cc1c2c(n(-c3ccc(Cl)cc3Cl)c1-c1ccc(C(=O)O)cc1)CCN(C1CCCCC1)C2=O`: above 2500 nM.

Turning to `Cc1c2c(n(-c3ccc(Cl)cc3Cl)c1-c1ccc(C(F)(F)F)cc1)CCN(C1CCCCC1)C2=O`, on Cannabinoid receptor 1 [1], the affinity corresponds to a Ki of 4.1 nM. Broadly, the Kb is the equilibrium dissociation constant of an antagonist, usually derived from a functional assay. For `Cc1c2c(n(-c3ccc(Cl)cc3Cl)c1-c1ccc(Cl)cc1)CCN(N1CCCCC1)C2=O`, the Ki on Cannabinoid receptor 1 [1] turned out to be 2.2 nM; at Cannabinoid receptor 2, 1300 nM. This molecule gave a Kb on Cannabinoid receptor 1 [2] of 12 nM. Regarding `CSc1ccc(-c2c(C)c3c(n2-c2ccc(Cl)cc2Cl)CCN(C2CCCCC2)C3=O)cc1`, the Ki at Cannabinoid receptor 1 [1] was above 2500 nM. `Cc1c2c(n(-c3ccc(Cl)cc3Cl)c1-c1ccccc1)CCN(C1CCCCC1)C2=O`: the IC50 on Cannabinoid receptor 1 [1] was determined as 16 nM. As for `Cc1cccc(-c2c(C)c3c(n2-c2ccc(Cl)cc2Cl)CCN(C2CCCCC2)C3=O)c1`, the IC50 on Cannabinoid receptor 1 [1] amounted to 17 nM. In turn, `Cc1c2c(n(-c3ccc(Cl)cc3)c1-c1ccc(Cl)cc1Cl)CCN(C1CCCCC1)C2=O` displayed an inhibition constant (Ki) at Cannabinoid receptor 1 [1] above 2500 nM. Take `Cc1c2c(n(-c3ccc(Cl)cc3Cl)c1-c1cc3ccccc3s1)CCN(C1CCCCC1)C2=O`: the half-maximal inhibitory concentration (IC50) at Cannabinoid receptor 1 [1] is 23 nM.

Regarding `Cc1c2c(n(-c3ccc(Cl)cc3Cl)c1-c1cccnc1)CCN(C1CCCCC1)C2=O`, the affinity at Cannabinoid receptor 1 [1] corresponds to a Ki of 390 nM. For `Cc1c2c(n(-c3ccc(Cl)cc3Cl)c1-c1ccc(F)cc1)CCN(C1CCCCC1)C2=O`, the inhibition constant Ki on Cannabinoid receptor 1 [1] was 6 nM. Regarding `Cc1c2c(n(-c3ccccc3Cl)c1-c1ccc(Cl)cc1)CCN(C1CCCCC1)C2=O`, at Cannabinoid receptor 1 [1], the affinity corresponds to a Ki of 2.8 nM. Molecule `COc1ccc(-c2c(C)c3c(n2-c2ccccc2C)CCN(N2CCCCC2)C3=O)cc1` displayed a Ki at Cannabinoid receptor 1 [1] of 74 nM. `Cc1c(C(=O)NN2CCCCC2)nn(-c2ccc(Cl)cc2Cl)c1-c1ccc(Cl)cc1` [RIMONABANT]: the Activity in the series with Rattus norvegicus [3] is -5.6%. Take `COc1ccc(-c2c(C)c3c(n2-c2ccccc2C)CCN(C2CCCCC2)C3=O)cc1`: on Cannabinoid receptor 1 [1], the half-maximal inhibitory concentration (IC50) was 22 nM.

The molecule `Cc1c2c(n(-c3ccc(Cl)cc3Cl)c1-c1cccc(C(F)(F)F)c1)CCN(C1CCCCC1)C2=O` came in with a half-inhibitory concentration (IC50) at Cannabinoid receptor 1 [1] of 67 nM. Take `Cc1c2c(n(-c3ccc(Cl)cc3Cl)c1-c1ccco1)CCN(C1CCCCC1)C2=O`: the IC50 at Cannabinoid receptor 1 [1] came to 20 nM.

`Cc1c2c(n(-c3ccc(Cl)cc3Cl)c1-c1ccc3c(c1)OCO3)CCN(C1CCCCC1)C2=O` showed an IC50 on Cannabinoid receptor 1 [1] of 12 nM. Broadly, the Cmax is the maximum level reached in the sampled fluid or tissue. What is called AUC(0-t) is the area under the concentration-time curve up to a stated or last time point. On to `COc1ccc(-c2c(C)c3c(n2-c2ccccc2Cl)CCN(N2CCCCC2)C3=O)cc1`, for which the highest level in series [4] (Cmax) was 620 nM. The molecule further registered an AUC(0-t) at 2 h in series [5] of 0.58 µM·h. In addition, the Activity is 36% with Rattus norvegicus [6] and -3% with Rattus norvegicus [3]. Also, the Ki at Cannabinoid receptor 1 [1] stood at 20 nM; at Cannabinoid receptor 2 it was 850 nM.

For the molecule `Cc1ccc(-c2c(C)c3c(n2-c2ccc(Cl)cc2Cl)CCN(C2CCCCC2)C3=O)cc1`, the affinity on Cannabinoid receptor 1 [1], expressed as Ki, was 10 nM. Regarding `Cc1c2c(n(-c3ccc(Cl)cc3Cl)c1-c1ccc(N)cc1)CCN(C1CCCCC1)C2=O`, on Cannabinoid receptor 1 [1], the Ki was found to be 920 nM. `C=Cc1ccc(-c2c(C)c3c(n2-c2ccc(Cl)cc2Cl)CCN(C2CCCCC2)C3=O)cc1`: the Ki on Cannabinoid receptor 1 [1] turned out to be 9.8 nM. Regarding `Cc1c2c(n(-c3ccc(Cl)cc3Cl)c1-c1ccsc1)CCN(C1CCCCC1)C2=O`, the IC50 on Cannabinoid receptor 1 [1] turned out to be 37 nM. As for `Cc1cn(-c2ccc(Cl)cc2Cl)c2c1C(=O)N(C1CCCCC1)CC2`, the Ki at Cannabinoid receptor 1 [1] stood at 240 nM. In turn, `Cc1c2c(n(-c3ccc(Cl)cc3Cl)c1-c1ccc(Cl)cc1)CCN(C1CCCCC1)C2=O` returned a maximum concentration (Cmax) in series [4] below 50 nM. In addition, the Ki was 7.5 nM at Cannabinoid receptor 1 [1] and 8300 nM at Cannabinoid receptor 2. The molecule further returned a Kb on Cannabinoid receptor 1 [2] of 6.5 nM. Take `Cc1c2c(n(-c3ccc(Cl)cc3Cl)c1-c1cccc(N)c1)CCN(C1CCCCC1)C2=O`: the Ki on Cannabinoid receptor 1 [1] was 450 nM. In the case of `COc1ccc(-c2c(C)c3c(n2-c2ccccc2Cl)CCN(C2CCCCC2)C3=O)cc1`, on Cannabinoid receptor 1 [1], the Ki is 7.5 nM.
